Measurements as given in ChEMBL document CHEMBL5108057, “Development of MAO-A and 5-HT2AR Dual Inhibitors with Improved Antidepressant Activity” (J Med Chem, 2022).
Activity calls are given as the source filed them. The calls are words filed in the database; no cut-off is given here.

Key:
[1] = system: Mus musculus; experiment: Antidepressant activity in chronic unpredictable mild stress ICR mouse model assessed as increase in gluco-phagy at 10 to 20 mg/kg measured after 2 weeks by sugar preference test; type: functional, organism-based; details: dose 10-20 mg/kg
Summary of the method: (§1)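 ICR mice received CUMS for 4 weeks: 11 stressors given randomly twice daily, 42 days in total. OFT: 5 min session scoring distance, speed, rearing and dejection. FST/TST: 6 min, with immobility scored over the last 4 min. Sucrose preference test was also run. Mean ± SD, n = 6.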

[2] = Bioavailability in Sprague-Dawley rat at 2 mg/kg, iv measured upto 1440 mins by LC-MS/MS analysis; type: ADME, organism-based; details: in vivo
[3] = Clearance in Sprague-Dawley rat at 10 mg/kg, IG measured upto 1440 mins by LC-MS/MS analysis; type: ADME, organism-based; details: in vivo, po
[4] = AUC(0 to infinity) in Sprague-Dawley rat at 10 mg/kg, IG measured upto 1440 mins by LC-MS/MS analysis; type: ADME, organism-based; set-up: time < 1440 min, dose 10 mg/kg, route ig; details: in vivo, po
[5] = system: Mus musculus; experiment: Antidepressant activity in reserpine-induced ICR mouse model assessed as reduction in immobility time at 10 to 20 mg/kg pretreated with reserpine for 3 days followed by compound addition on day 4 to 10 by forced swimming test; type: functional, organism-based; details: dose 10-20 mg/kg, time 6.0 day
Summary of the method: (§2)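 Body weight was recorded daily. OFT: 5 min session scoring distance, speed, rearing and dejection. FST and TST: 6 min, with immobility scored over the last 4 min. Mean ± SD, n = 6; one-way ANOVA and t-test.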

[6] = system: PC-12; experiment: Neurocytoprotective activity against CORT-induced damage in rat PC-12 cells at 0.5 to 4 uM measured after 24 hrs by MTT assay; type: functional, cell-based; details: dose 0.5-4 µM
Summary of the method: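 PC12 cells seeded at 5 × 10^4 cells/mL for 24 h. Medium was then replaced with compound (0.5–4.0 μM) plus 500 μM CORT (DMSO <1%) for 24 h. Viability was measured by MTT relative to the CORT model group.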

[7] = Toxicity in mouse assessed as toxic effect on lung at 10 to 20 mg/kg by H and E staining based assay; type: organism-based; details: in vivo, dose 10-20 mg/kg
Summary of the method: (§3)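 Mice given compound at 10 or 20 mg/kg, with fluoxetine 20 mg/kg as comparator. Paraffin tissue sections of 4 μm were cut. Staining: hematoxylin 5 min, 75% HCl-ethanol differentiation 30 s, eosin 2 min. Organs (liver, kidney, lung, heart, spleen) examined at ×400; hippocampus (CA1, CA3, DG) at ×200.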

[8] = species on record: Danio rerio; experiment: Antidepressant activity in reserpine-induced zebrafish AB depression model assessed as decrease in immobility time at 0.1 to 1 uM pretreated for 40 mins with reserpine followed by compound addition and measured for 7 days by open field test; type: functional, organism-based; details: dose 0.1-1 µM, time 7.0 day
Summary of the method: (§4)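 Zebrafish were exposed to 10 mg/L reserpine for 40 min. Compound (0.1, 0.5, 1 μM) or fluoxetine (1 μM) was given 24 h later for 7 days. Fish kept at 28.5 °C on a 14 h light/10 h dark cycle. Open-field and novel tank tests were video-tracked for distance, velocity, immobility and time in the top. Mean ± SD, n = 6.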

[9] = species on record: Danio rerio; experiment: Antidepressant activity in reserpine-induced zebrafish AB depression model assessed as fast travel at 0.1 to 1 uM pretreated for 40 mins with reserpine followed by compound addition and measured for 7 days by open field test; type: functional, organism-based; details: dose 0.1-1 µM, time 7.0 day; summary of the method: as §4
[10] = MRT infinity in Sprague-Dawley rat at 2 mg/kg, iv measured upto 1440 mins by LC-MS/MS analysis; type: ADME, organism-based; details: in vivo
[11] = system: Mus musculus; experiment: Antidepressant activity in chronic unpredictable mild stress ICR mouse model assessed as increase in total distance traveled at 10 to 20 mg/kg administered for 2 weeks by open field test; type: functional, organism-based; details: dose 10-20 mg/kg; summary of the method: as §1
[12] = Cytotoxicity against human SH-SY5Y cells assessed as reduction in cell growth measured after 48 hrs by MTT assay; type: toxicity, cell-based
Summary of the method: (§5)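 MTT assay: PC12, SH-SY5Y or L02 cells at 5.0 × 10^3 per well were grown for 24 h, treated with compound dilutions from 10 mM DMSO stocks, and cultured 48 h. MTT was then added for 4 h at 37 °C, formazan dissolved in DMSO, and absorbance read at 570 nm. Viability is relative to blank control; IC50 from three repeats. Media contained 10% FBS.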

[13] = Cytotoxicity against human L02 cells assessed as reduction in cell growth measured after 48 hrs by MTT assay; type: toxicity, cell-based; summary of the method: as §5
[14] = MRT infinity in Sprague-Dawley rat at 10 mg/kg, IG measured upto 1440 mins by LC-MS/MS analysis; type: ADME, organism-based; details: in vivo, po
[15] = Toxicity in mouse assessed as toxic effect on spleen at 10 to 20 mg/kg by H and E staining based assay; type: organism-based; details: in vivo, dose 10-20 mg/kg; summary of the method: as §3
[16] = Clearance in Sprague-Dawley rat at 2 mg/kg, iv measured upto 1440 mins by LC-MS/MS analysis; type: ADME, organism-based; details: in vivo
[17] = Half life in Sprague-Dawley rat at 10 mg/kg, IG measured upto 1440 mins by LC-MS/MS analysis; type: ADME, organism-based; details: in vivo, po
[18] = system: Mus musculus; experiment: Antidepressant activity in chronic unpredictable mild stress ICR mouse model assessed as decrease in immobility time at 10 to 20 mg/kg measured after 2 weeks by forced swimming test; type: functional, organism-based; details: dose 10-20 mg/kg; summary of the method: as §1
[19] = system: Mus musculus; experiment: Antidepressant activity in reserpine-induced ICR mouse model assessed as increase the number of rearing at 10 to 20 mg/kg pretreated with reserpine for 3 days followed by compound addition on day 4 to 10 by open field test; type: functional, organism-based; details: dose 10-20 mg/kg, time 6.0 day; summary of the method: as §2
[20] = Cmax in Sprague-Dawley rat at 2 mg/kg, iv measured upto 1440 mins by LC-MS/MS analysis; type: ADME, organism-based; set-up: time < 1440 min, dose 2 mg/kg, route iv; details: in vivo
[21] = AUC(0 to 24 hrs) in Sprague-Dawley rat at 2 mg/kg, iv measured upto 1440 mins by LC-MS/MS analysis; type: ADME, organism-based; set-up: dose 2 mg/kg, time < 1440 min, route iv; details: in vivo
[22] = species on record: Danio rerio; experiment: Antidepressant activity in reserpine-induced zebrafish AB depression model assessed as increase in distance traveled at 0.1 to 1 uM pretreated for 40 mins with reserpine followed by compound addition and measured for 7 days by open field test; type: functional, organism-based; details: dose 0.1-1 µM, time 7.0 day; summary of the method: as §4
[23] = system: Mus musculus; experiment: Antidepressant activity in reserpine-induced ICR mouse model assessed as improvement in depression like behavior at 10 mg/kg pretreated with reserpine for 3 days followed by compound addition for 1 week by open field test; type: functional, organism-based; details: time 1.0 weeks; summary of the method: as §2
[24] = system: Mus musculus; experiment: Antidepressant activity in reserpine-induced ICR mouse model assessed as reduction in immobility time at 10 to 20 mg/kg pretreated with reserpine for 3 days followed by compound addition on day 4 to 10 by tail suspension test; type: functional, organism-based; details: dose 10-20 mg/kg, time 6.0 day; summary of the method: as §2
[25] = Inhibition of 5-HT2AR mRNA expression in zebra fish AB assessed as fold decrease in 2 delta delta CT level at 1 uM by RT-qPCR method relative to control; type: functional, Danio rerio
Summary of the method: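 Total RNA from zebrafish was extracted with Trizol and reverse-transcribed with MMLV. SYBR Green qPCR: 95 °C 2 min; 40 cycles of 95, 60 and 72 °C, 30 s each; then 72 °C for 5 min. 5-HT2AR was normalized to GAPDH by the 2^−ΔΔCT method; mean ± SD, n = 3.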

[26] = Half life in Sprague-Dawley rat at 2 mg/kg, iv measured upto 1440 mins by LC-MS/MS analysis; type: ADME, organism-based; details: in vivo
[27] = Tmax in Sprague-Dawley rat at 10 mg/kg, IG measured upto 1440 mins by LC-MS/MS analysis; type: ADME, organism-based; details: in vivo, po

For O=C1c2ccccc2-c2nccc3cc(OCCCCCN4CCN(c5ccccc5F)CC4)cc1c23, the Activity [1] was “Active”, the bioavailability [2] was 4.4% and the CL/F [3] was 346 mL/min/kg. For the same compound, the AUC(0-inf) [4] was 504 ng·h/mL, the Activity [5] was “Active” and the Activity [6] was “Active”. For the same compound, the Activity [7] was “Non-Toxic”, the Activity [8] was “Active” and the Activity [9] was “Active”. For the same compound, the MRT inf [10] was 4.19 h, the Activity [11] was “Active” and the IC50 at 48 h [12] was > 10 µM. The IC50 at 48 h [13] was > 100 µM, the MRT inf [14] was 4.94 h and the Activity [15] was “Non-Toxic”. For the same compound, the clearance [16] was 14.5 mL/min/kg, the half-life [17] was 5.22 h and the Activity [18] was “Active”. For the same compound, the Activity [19] was “Active”, the Cmax [20] was 673 ng/mL and the AUC(0-t) at 24 h [21] was 2230 ng·h/mL. The Activity [22] was “Active”, the Activity [23] was “Active” and the Activity [24] was “Active”. For the same compound, the “fold change (FC)” value [25] was 0.014, the half-life [26] was 6.31 h and the Tmax [27] was 1.33 h.
